How the values were obtained:
[1] = target: T1, Bone morphogenetic protein receptor type-2 (Homo sapiens) (UniProt Q13873); test: Binding affinity to recombinant BMPR2 (unknown origin) assessed as change in melting temperature at 10 uM by DSF assay
T1 sequence (whole entry): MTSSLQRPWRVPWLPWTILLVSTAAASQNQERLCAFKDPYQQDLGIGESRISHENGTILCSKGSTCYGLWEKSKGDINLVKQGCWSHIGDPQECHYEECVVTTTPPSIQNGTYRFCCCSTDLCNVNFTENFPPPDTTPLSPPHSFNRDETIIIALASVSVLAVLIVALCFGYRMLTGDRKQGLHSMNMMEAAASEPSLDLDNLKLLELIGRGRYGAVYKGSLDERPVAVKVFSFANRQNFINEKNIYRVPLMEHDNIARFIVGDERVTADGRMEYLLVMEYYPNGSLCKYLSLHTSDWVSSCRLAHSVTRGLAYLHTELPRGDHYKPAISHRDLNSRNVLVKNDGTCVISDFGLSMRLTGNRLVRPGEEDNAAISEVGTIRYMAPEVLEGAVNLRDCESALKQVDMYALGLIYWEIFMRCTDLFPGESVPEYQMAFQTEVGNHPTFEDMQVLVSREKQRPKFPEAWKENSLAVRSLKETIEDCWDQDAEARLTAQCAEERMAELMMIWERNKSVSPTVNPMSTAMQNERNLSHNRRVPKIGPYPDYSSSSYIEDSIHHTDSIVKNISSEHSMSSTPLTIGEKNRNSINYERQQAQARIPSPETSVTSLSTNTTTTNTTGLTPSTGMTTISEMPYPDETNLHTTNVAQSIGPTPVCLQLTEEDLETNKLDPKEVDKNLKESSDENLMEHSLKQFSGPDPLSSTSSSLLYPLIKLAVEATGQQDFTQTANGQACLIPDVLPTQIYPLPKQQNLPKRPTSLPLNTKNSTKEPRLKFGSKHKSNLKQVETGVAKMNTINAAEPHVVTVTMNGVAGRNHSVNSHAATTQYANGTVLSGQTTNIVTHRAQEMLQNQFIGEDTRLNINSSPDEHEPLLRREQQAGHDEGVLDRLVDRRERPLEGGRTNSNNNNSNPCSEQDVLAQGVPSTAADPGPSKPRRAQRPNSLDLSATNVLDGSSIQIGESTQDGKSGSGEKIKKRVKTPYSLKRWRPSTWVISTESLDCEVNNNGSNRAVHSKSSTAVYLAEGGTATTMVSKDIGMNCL
Outline: (§1)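 Differential scanning fluorimetry on an in-house panel of 90 recombinant kinases. Stabilization is read as the shift in melting temperature (ΔTm) relative to ligand-free protein. Staurosporine served as the positive control, and binding was also compared against its ΔTm.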

[2] = target: T2, Serine/threonine-protein kinase 4 (Homo sapiens) (UniProt Q13043); test: Binding affinity to recombinant STK4 (unknown origin) assessed as change in melting temperature at 10 uM by DSF assay; outline: as §1
T2 sequence (whole entry): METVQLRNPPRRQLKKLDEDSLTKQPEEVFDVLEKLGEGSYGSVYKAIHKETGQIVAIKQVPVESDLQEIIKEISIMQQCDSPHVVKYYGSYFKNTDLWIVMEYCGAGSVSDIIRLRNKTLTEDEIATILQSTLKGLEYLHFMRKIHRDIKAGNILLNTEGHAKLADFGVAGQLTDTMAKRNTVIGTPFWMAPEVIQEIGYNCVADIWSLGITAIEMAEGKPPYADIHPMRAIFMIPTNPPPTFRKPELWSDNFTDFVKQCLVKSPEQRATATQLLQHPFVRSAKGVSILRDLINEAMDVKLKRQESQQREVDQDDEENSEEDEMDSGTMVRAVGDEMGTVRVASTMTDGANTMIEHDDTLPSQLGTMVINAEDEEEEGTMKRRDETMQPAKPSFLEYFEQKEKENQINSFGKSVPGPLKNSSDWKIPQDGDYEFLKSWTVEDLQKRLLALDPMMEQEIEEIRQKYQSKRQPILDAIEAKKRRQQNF

[3] = target: T3, MAP/microtubule affinity-regulating kinase 4 (Homo sapiens) (UniProt Q96L34); test: Inhibition of recombinant MARK4 (unknown origin) at 10 uM by DSF assay relative to staurosporine; outline: as §1
T3 sequence (whole entry): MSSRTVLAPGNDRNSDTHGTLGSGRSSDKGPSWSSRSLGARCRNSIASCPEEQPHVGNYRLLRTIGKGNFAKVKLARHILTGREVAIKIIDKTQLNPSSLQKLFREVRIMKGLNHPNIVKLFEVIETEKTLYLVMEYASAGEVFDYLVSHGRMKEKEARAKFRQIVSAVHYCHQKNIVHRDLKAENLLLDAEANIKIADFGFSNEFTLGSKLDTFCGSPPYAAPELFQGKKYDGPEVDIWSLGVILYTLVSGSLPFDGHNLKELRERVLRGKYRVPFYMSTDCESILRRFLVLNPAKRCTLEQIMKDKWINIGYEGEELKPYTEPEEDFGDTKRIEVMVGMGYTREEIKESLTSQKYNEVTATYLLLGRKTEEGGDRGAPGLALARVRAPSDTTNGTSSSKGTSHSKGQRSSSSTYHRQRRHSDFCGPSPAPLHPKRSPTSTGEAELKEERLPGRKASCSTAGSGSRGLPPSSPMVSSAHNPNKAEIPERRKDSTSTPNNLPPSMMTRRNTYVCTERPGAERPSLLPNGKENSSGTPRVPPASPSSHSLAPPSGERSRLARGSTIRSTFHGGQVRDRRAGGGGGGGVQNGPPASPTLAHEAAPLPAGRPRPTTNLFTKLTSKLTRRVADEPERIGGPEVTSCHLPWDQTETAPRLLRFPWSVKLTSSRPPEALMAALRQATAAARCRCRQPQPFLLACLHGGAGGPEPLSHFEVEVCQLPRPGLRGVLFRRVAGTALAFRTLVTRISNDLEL

[4] = target: T1, Bone morphogenetic protein receptor type-2 (Homo sapiens); test: Binding affinity to BMPR2 (unknown origin) assessed as change in enthalpy by ITC assay
Outline: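 Binding measured by isothermal titration calorimetry against the recombinant BMPR2 kinase domain. Thermodynamic binding parameters, including the dissociation constant, were derived from the titration data.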

[5] = target: Glycogen synthase kinase-3 beta (Homo sapiens, UniProt P49841); test: Inhibition of recombinant GSK3B (unknown origin) at 10 uM by DSF assay relative to staurosporine; outline: as §1
Chain of Glycogen synthase kinase-3 beta (P49841 whole entry, looked up): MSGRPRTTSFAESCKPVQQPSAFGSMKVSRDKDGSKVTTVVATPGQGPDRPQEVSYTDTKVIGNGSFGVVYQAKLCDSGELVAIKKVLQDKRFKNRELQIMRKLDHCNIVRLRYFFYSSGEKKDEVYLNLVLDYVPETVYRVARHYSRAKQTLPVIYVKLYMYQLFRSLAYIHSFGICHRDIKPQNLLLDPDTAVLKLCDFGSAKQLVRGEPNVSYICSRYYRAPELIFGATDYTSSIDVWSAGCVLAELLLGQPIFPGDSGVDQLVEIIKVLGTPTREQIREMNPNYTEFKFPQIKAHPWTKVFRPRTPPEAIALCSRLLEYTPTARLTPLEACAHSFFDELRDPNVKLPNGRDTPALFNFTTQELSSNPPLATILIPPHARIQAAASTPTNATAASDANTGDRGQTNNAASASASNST

[6] = target: Serine/threonine-protein kinase RIO2 (Homo sapiens) (UniProt Q9BVS4); test: Inhibition of RIOK2 (unknown origin) assessed as residual activity at 1 uM by Kinomescan assay relative to staurosporine
Chain of Serine/threonine-protein kinase RIO2 (Homo sapiens) (Q9BVS4 whole entry, looked up): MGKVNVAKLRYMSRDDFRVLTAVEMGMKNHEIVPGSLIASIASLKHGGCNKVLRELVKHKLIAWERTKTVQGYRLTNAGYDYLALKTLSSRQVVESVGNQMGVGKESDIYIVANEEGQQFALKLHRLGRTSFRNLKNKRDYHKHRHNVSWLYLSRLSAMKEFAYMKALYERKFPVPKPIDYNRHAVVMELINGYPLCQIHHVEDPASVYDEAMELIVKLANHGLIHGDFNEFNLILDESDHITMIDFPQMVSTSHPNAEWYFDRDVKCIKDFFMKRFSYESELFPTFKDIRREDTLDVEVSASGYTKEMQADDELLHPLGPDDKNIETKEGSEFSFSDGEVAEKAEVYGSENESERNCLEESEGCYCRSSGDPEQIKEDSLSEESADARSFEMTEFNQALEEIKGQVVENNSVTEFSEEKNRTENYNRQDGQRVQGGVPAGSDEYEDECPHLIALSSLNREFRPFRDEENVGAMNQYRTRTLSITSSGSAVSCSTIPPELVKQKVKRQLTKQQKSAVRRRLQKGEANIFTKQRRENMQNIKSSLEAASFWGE

[7] = target: Cyclin-dependent kinase 2 (Homo sapiens) (UniProt P24941); test: Binding affinity to recombinant CDK2 (unknown origin) assessed as change in melting temperature at 10 uM by DSF assay; outline: as §1
[8] = target: MAP/microtubule affinity-regulating kinase 3 (Homo sapiens) (UniProt P27448); test: Inhibition of recombinant MARK3 (unknown origin) at 10 uM by DSF assay relative to staurosporine; outline: as §1
Chain of MAP/microtubule affinity-regulating kinase 3 (Homo sapiens) (P27448 whole entry, looked up): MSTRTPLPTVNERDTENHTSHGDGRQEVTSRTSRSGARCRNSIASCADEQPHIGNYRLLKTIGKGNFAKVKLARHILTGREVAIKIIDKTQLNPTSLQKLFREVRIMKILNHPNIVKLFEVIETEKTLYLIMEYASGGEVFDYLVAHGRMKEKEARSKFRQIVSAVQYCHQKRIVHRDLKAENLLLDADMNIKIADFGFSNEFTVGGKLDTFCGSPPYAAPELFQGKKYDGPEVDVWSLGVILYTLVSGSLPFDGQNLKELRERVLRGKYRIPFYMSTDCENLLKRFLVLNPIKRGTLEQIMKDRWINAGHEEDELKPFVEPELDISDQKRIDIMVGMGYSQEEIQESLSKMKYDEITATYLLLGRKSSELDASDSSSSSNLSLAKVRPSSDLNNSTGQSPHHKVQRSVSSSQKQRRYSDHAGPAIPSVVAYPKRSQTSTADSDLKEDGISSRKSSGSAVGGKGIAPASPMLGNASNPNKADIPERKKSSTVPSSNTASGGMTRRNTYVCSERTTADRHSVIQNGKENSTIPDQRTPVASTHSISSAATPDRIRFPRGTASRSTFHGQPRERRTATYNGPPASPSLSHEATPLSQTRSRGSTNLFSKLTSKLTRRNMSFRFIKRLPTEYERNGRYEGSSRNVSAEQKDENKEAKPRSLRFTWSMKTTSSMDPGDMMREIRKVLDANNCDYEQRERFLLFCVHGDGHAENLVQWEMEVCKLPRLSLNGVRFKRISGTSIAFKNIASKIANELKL

SMILES: O=C1NCCc2ccc(cc2)Nc2nccc(n2)Nc2cc1[nH]n2
- ΔTm [1]: 5.8 °C
- ΔTm [2]: 3.2 °C
- inhibition [3]: 23%
- deltaH [4]: -8.41 kcal/mol
- inhibition [5]: 71%
- Activity [6]: 27%
- ΔTm [7]: 3.3 °C
- inhibition [8]: 22%

Source: ChEMBL document CHEMBL5247671, “Design and Synthesis of Pyrazole-Based Macrocyclic Kinase Inhibitors Targeting BMPR2” (ACS Med Chem Lett, 2023)
